High-throughput results deposited in PubChem BioAssay by The Scripps Research Institute Molecular Screening Center.
A selection: hits, their analogues and other compounds. The true share with any hit is near 4.3%.
CHO parental Ca = ATP-evoked calcium signal inhibitors, parental CHO, primary screen, counter-screen for OX1R antagonist project, cell-based, fluorescence, Fluo-8 calcium dye; AID 463079, 2010; parental CHO-K1, ATP-induced calcium, Fluo-8 fluorescence; 0.63% of 330,000 active; inhibition, % at 5.6 µM;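 active means inhibition above that plate's mean sample inhibition plus 3 SD, cut at about 26% in these data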
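Test system: parental CHO cells; detection: calcium-sensitive Fluo-8 fluorescence; evaluation: percent inhibition of calcium signal; also added: ATP as calcium-mobilizing challenge; repeats: one well per compound; control set: ATP-challenged DMSO wells low, unchallenged DMSO wells high; compound: single nominal dose of 5.6 µM per compound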
TAAR1 agonist = human TAAR1 agonists, primary screen, Fluo-8 calcium fluorescence, CHO RD-HGA16 cells; Trace amine-associated receptor 1 (Homo sapiens), Q96RJ0; activation, % at 3 µM; 0.99% of 360,000 active; vehicle wells 0%, saturating PEA agonist 100%;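 active means activation above the mean activation of all test compounds in the run plus 3 SD, cut at about 38% in these data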
Target sequence (Q96RJ0 whole entry, looked up): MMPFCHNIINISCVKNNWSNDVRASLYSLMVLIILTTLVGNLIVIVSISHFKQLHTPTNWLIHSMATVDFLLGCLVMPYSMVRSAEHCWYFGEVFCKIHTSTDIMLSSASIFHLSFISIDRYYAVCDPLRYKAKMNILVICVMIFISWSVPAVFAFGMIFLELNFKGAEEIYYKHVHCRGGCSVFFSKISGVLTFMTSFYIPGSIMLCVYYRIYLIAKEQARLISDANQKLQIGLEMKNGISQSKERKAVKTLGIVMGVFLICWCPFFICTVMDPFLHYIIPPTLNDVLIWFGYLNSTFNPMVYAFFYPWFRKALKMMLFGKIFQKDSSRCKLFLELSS
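System: CHO RD-HGA16 cells carrying human TAAR1 plus Gα16; Incubation: 17-24 h seeding, 75 min 37 °C dye, 30 min RT; Measured by: Fluo-8 fluorescence, 5 s baseline then 140 s kinetic read; Control set: DMSO and PEA EC100; Replication: single well for each compound.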
OX1R antag-1 = antagonists of human orexin 1 receptor (OX1R). Orexin/Hypocretin receptor type 1 (Homo sapiens), O43613. OX1R-expressing cells, FRET antagonist read-out. inhibition, % at 6.6 µM. 1.8% of 330,000 active; in the data active means inhibition mostly above about 38%, no sharp cut-off; inactive means mostly below about 40%
TAAR1 antagonist = human TAAR1 antagonists, primary screen, Fluo-8 calcium fluorescence, CHO RD-HGA16 cells. Trace amine-associated receptor 1 (Homo sapiens), Q96RJ0. antagonist. inhibition, % at 3 µM. 1.5% of 360,000 active. AID 624466, 2012;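 active means inhibition above a per-plate cutoff, the mean inhibition of test compounds on that plate plus 3 SD, cut at about 49% in these data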
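Test system: RD-HGA16 CHO cells with stable hTAAR1 and Gα16 / Probe or stimulus: EC80 β-phenethylamine stimulus / Times: seeding 17-24 h prior, 75-min 37 °C, 30-min RT dye loading / Detection: Fluo-8 calcium-sensitive fluorescence / Read-out basis: % inhibition scaled between DMSO and EC80 PEA controls / Repeats: singlicate, one well per test compound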
GalR3 antag = GalR3 antagonists in HEK293 cells, primary screen, cell-based, fluorescence readout | HEK293 GalR3-CNG cAMP membrane potential fluorescence; galR3 body fused to GalR1 C-terminus | inhibition, % at 3 µM | 0.44% of 360,000 active;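 active means inhibition above the screen-wide average plus 3 SD, cut at about 13% in these data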;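 further: forskolin and galanin both at EC90 stimulate the cells; cAMP rise reported by CNG channel membrane potential dye signal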
OX1R antag-2 = OX1R (HCRTR1) antagonists, primary screen, fluorescence, CHO/OX1R cells, Fluo-8 calcium, orexin A | Orexin/Hypocretin receptor type 1 (Homo sapiens), O43613 | 0.43% of 330,000 active | AID 434989, 2010 | Fluo-8 calcium fluorescence | inhibition, % at 5 µM;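 active means inhibition above its plate's threshold, mean inhibition of all tested compounds on the plate plus 3 SD, cut at about 37% in these data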
Each line names hits and unclear results; the compound was inactive in the other large screens.

CCOC(=O)C(Cc1ccc(NC(=O)/C(=C/c2ccc(OC(C)=O)cc2)NC(C)=O)cc1)N1C(=O)c2ccccc2C1=O (stereo not drawn)	TAAR1 antagonist 49
Cc1c(CCOC(=O)c2cc([N+](=O)[O-])cc([N+](=O)[O-])c2)sc[n+]1CC(=O)c1ccccc1	none
CN(C)CCCN(C(=O)c1ccc(S(=O)(=O)N2CCc3ccccc32)cc1)c1nc2c(Cl)cccc2s1	none
Cc1c(C(=O)O)c(O)cc2c1C(=O)c1c(O)c([C@@H]3O[C@H](CO)[C@@H](O)[C@H](O)[C@H]3O)c(O)c(O)c1C2=O	OX1R antag-1 71
CC(C)C(=O)N(c1ccc2oc(=O)sc2c1)S(=O)(=O)c1cccs1	none
Cc1nn(C)c(C)c1/C=N/N=C1\CCC2C3CCc4cc(O)ccc4C3CCC12C (stereo not drawn)	TAAR1 antagonist 62.8
COc1ccc(NC(=O)CSc2ccc3nnc(-c4ccccn4)n3n2)c(OC)c1	none
Cc1ccc(NC(=O)C2CCN(S(=O)(=O)c3ccc4c(c3)NC(=O)C(C)S4)CC2)cc1C (stereo not drawn)	CHO parental Ca 51, TAAR1 antagonist 50
CCOC(=O)C(Cc1ccc(NC(=O)/C(=C/c2ccccc2)NC(=O)c2ccccc2)cc1)N1C(=O)c2ccccc2C1=O (stereo not drawn)	none
N#Cc1ccsc1NC(=O)c1cccc([N+](=O)[O-])c1	none
O=C(CCN1CCOCC1)c1ccc2c(c1)OCCO2	none
Cc1noc(C)c1COc1ccc(C(=O)OCc2nnc(-c3ccc(Cl)cc3)o2)cc1	CHO parental Ca 35, OX1R antag-2 54
CS(=O)(=O)c1ccc(-c2sc3ccccc3c2C#CCCO)cc1	TAAR1 antagonist 54
CCCCNC(=O)C1C(c2ccc(OC)cc2)=Nc2ccccc2N1C(=O)c1cccnc1 (stereo not drawn)	none (no result: CHO parental Ca, OX1R antag-1, OX1R antag-2)
CCOc1ccc(Nc2oc(-c3cccs3)nc2C#N)cc1	OX1R antag-1 57
COc1ccc(/C=N/NC(=O)c2nn(-c3ccccc3)c(=O)c3c(N)scc23)cc1	OX1R antag-1 70
COc1ccc(N(C)S(=O)(=O)c2cccc(C(=O)OCC(=O)NCc3ccccc3OC)c2)cc1	TAAR1 antagonist 57
CC(C)(C)c1ccc(OCC(=O)NNC(=O)CCc2ccccc2)cc1	none
O=C1CCCC(O)=C1N=Nc1cccc(C(=O)O)c1	OX1R antag-1 70
COC(=O)[C@@]12CCCCN1[C@H](c1ccc(-c3ccc(C(C)=O)cc3)c(OC)c1)[C@@H]1C(=O)N(C)C(=O)[C@@H]12	none
Cn1nc(CC(=O)Nc2ncc(Br)s2)c2ccccc2c1=O	TAAR1 agonist 44
Cc1[nH]c2ccccc2c1/C=N/NC(=O)c1cc(C(C)C)[nH]n1	OX1R antag-1 44.5
CC(=O)Nc1ccc(N=c2cc([N+](=O)[O-])cc(Cl)n2O)cc1	OX1R antag-1 66
Nc1nonc1-n1nnc(C(=O)N/N=C/c2ccncc2)c1-c1cccs1	none
O=C(Nc1cc([N+](=O)[O-])ccc1C(=O)NCCN1CCOCC1)c1ccccc1	OX1R antag-1 75
CCOC(=O)c1ccc(NC(=O)c2nc(S(=O)(=O)Cc3ccccc3)ncc2Cl)cc1	OX1R antag-2 73
COc1ccccc1C(=O)NC(=S)/C=C1/N(C)c2ccccc2C1(C)C	CHO parental Ca 49, OX1R antag-2 48
COc1cc(/C=N/NC(=O)Cc2nnc(N)s2)cc(OC)c1OC	none
CC(C)(C)c1cc[n+](-c2[nH]c(=O)sc2/C=N/NC(=O)c2ccccc2[O-])cc1	OX1R antag-1 56.5
CC(C)NC(=O)OCc1c(COC(=O)NC(C)C)c([N+](=O)[O-])n2c1CCC2	none (no result: CHO parental Ca, OX1R antag-1, OX1R antag-2)
Cc1cc(C)cc(NC(=O)C2CCCN(S(=O)(=O)c3c(C)noc3C)C2)c1 (stereo not drawn)	OX1R antag-1 72.3
N=c1c(C(=O)NCCN2CCOCC2)cc2c(=O)n3ccccc3nc2n1CCCN1CCOCC1	OX1R antag-1 69
COc1ccc(NC(=O)c2cc3c(Cl)nc4ccccc4c3s2)cc1OC	OX1R antag-1 66.0
